The test system of test [1] is Nucleic Acid. The test is described as follows: Binding affinity to 5'-UGGAGUGUGACAAUGGUG RNA (unknown origin) assessed as melting temperature at 10 mM by UV-thermal denaturation assay. The following applies: 10 mM NaCl. In kind it is nucleic-acid assay. The method in brief:
(§1)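 Each strand 1 µM (concentrations from nucleobase molar extinction coefficients) in 10 mM sodium phosphate pH 7.0 with 10 or 100 mM NaCl. Annealed 90 °C for 5 min, slow-cooled to room temperature then 0 °C. Absorbance at 260 nm followed from 10 to 85 °C at 0.5 °C/min. Tm taken from first-derivative curves. At least three runs, accurate within 0.3 °C.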

The subject of test [2] is Nucleic Acid. The test is described as follows: Binding affinity to 5'-UGGAGUGAGACAAUGGUG mismatch RNA (unknown origin) assessed as melting temperature at 10 mM by UV-thermal denaturation assay. The settings on record: 10 mM NaCl. In kind it is nucleic-acid assay. The method in brief:
as §1

Test [3] has as its system Nucleic Acid. The test is described as follows: Binding affinity to 5'-TGGAGTGTGACAATGGTG cDNA (unknown origin) assessed as melting temperature at 10 mM by UV-thermal denaturation assay. In kind it is nucleic-acid assay. The following applies: 10 mM NaCl. In a few lines:
as §1

The nature of test [4]: Binding affinity to 5'-TGGAGTGTGACAATGGTG cDNA (unknown origin) at 1 uM by circular dichroism analysis. In a few lines: (§2)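 CD spectra of 1 µM complexes in 10 mM sodium phosphate pH 7.0 with 10 mM NaCl, annealed 90 °C for 5 min and slow-cooled to room temperature. Recorded at room temperature from 320 to 210 nm at 100 nm/min in a 1 cm path cuvette. At least 8 scans averaged.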
For orientation: Circular dichroism is widely used to follow secondary structure.

The subject of test [5] is Nucleic Acid. Briefly: Binding affinity to 5'-UGGAGUGUGACAAUGGUG RNA (unknown origin) assessed as melting temperature at 100 mM by UV-thermal denaturation assay. The following applies: 100 mM NaCl. In kind it is nucleic-acid assay. In a few lines:
as §1

Test [6] is described as follows: Binding affinity to 5'-UGGAGUGUGACAAUGGUG RNA (unknown origin) at 1 uM by circular dichroism analysis. The method in brief: as §2
Test [7] has as its system Nucleic Acid. The test is described as follows: Binding affinity to 5'-TGGAGTGTGACAATGGTG cDNA (unknown origin) assessed as melting temperature at 100 mM by UV-thermal denaturation assay. Format: nucleic-acid assay. The following applies: 100 mM NaCl. The method in brief: as §1
The test system of test [8] is Nucleic Acid. Briefly: Binding affinity to 5'-UGGAGUGAGACAAUGGUG mismatch RNA (unknown origin) assessed as melting temperature at 100 mM by UV-thermal denaturation assay. The settings on record: 100 mM NaCl. In kind it is nucleic-acid assay. The method in brief:
as §1

Active and inactive are the calls of the source. The calls are words filed in the database; no cut-off is given here.

The term Tm denotes the temperature at which the thermal transition is half complete.

For the molecule `Cc1cn(CC(=O)N(CCNC(=O)CN(CCNC(=O)CN(CCNC(=O)CN(CCNC(=O)CN(CCNC(=O)CN(CCN)C(=O)Cn2ccc(N)nc2=O)C(=O)Cn2cnc3c(N)ncnc32)C(=O)Cn2cc(C)c(=O)[nH]c2=O)C(=O)Cn2cc(C)c(=O)[nH]c2=O)C(=O)Cn2cnc3c(=O)[nH]c(N)nc32)CC(=O)NCCN(CC(=O)NCCN(CC(=O)NCCN(CC(=O)NCCN(CC(=O)NCCN(CC(=O)NCCN(CC(=O)N[C@@H](CCCCN)C(N)=O)C(=O)Cn2cc(C)c(=O)[nH]c2=O)C(=O)Cn2ccc(N)nc2=O)C(=O)Cn2cnc3c(N)ncnc32)C(=O)Cn2ccc(N)nc2=O)C(=O)Cn2cnc3c(N)ncnc32)C(=O)Cn2ccc(N)nc2=O)c(=O)[nH]c1=O`, the Tm turned out to be 66.1 °C in test [1]; 55.1 °C in test [2]; 64.6 °C in test [3]; 63.7 °C in test [5]; 60.1 °C in test [7]; 53 °C in test [8]. Moreover, the result in test [4] and in test [6] was Active.
Regarding `Cc1cn(CC(=O)N(CCNC(=O)CN(CCNC(=O)CN(CCN)C(=O)Cn2ccc(N)nc2=O)C(=O)Cn2cnc3c(N)ncnc32)CC(=O)NCCN(CC(=O)NCCN(CC(=O)N2C[C@@H](N(CC(=O)NCCN(CC(=O)NCCN(CC(=O)NCCN(CC(=O)NCCN(CC(=O)NCCN(CC(=O)NCCN(CC(=O)N[C@@H](CCCCN)C(N)=O)C(=O)Cn3cc(C)c(=O)[nH]c3=O)C(=O)Cn3ccc(N)nc3=O)C(=O)Cn3cnc4c(N)ncnc43)C(=O)Cn3ccc(N)nc3=O)C(=O)Cn3cnc4c(N)ncnc43)C(=O)Cn3ccc(N)nc3=O)C(=O)Cn3cc(C)c(=O)[nH]c3=O)C[C@H]2CN)C(=O)Cn2cnc3c(=O)[nH]c(N)nc32)C(=O)Cn2cc(C)c(=O)[nH]c2=O)c(=O)[nH]c1=O`, the Tm amounted to 60.4 °C in test [1]; 46.7 °C in test [2]; 51.8 °C in test [3]; 57.2 °C in test [5]; 46.6 °C in test [7]; 44.7 °C in test [8]. The outcome in test [4] and in test [6] was Active.
With `Cc1cn(CC(=O)N(CCNC(=O)CN(CCNC(=O)CN(CCN)C(=O)Cn2ccc(N)nc2=O)C(=O)Cn2cnc3c(N)ncnc32)CC(=O)NCCN(CC(=O)NCCN(CC(=O)N2C[C@@H](N(CC(=O)NCCN(CC(=O)NCCN(CC(=O)NCCN(CC(=O)NCCN(CC(=O)NCCN(CC(=O)NCCN(CC(=O)N[C@@H](CCCCN)C(N)=O)C(=O)Cn3cc(C)c(=O)[nH]c3=O)C(=O)Cn3ccc(N)nc3=O)C(=O)Cn3cnc4c(N)ncnc43)C(=O)Cn3ccc(N)nc3=O)C(=O)Cn3cnc4c(N)ncnc43)C(=O)Cn3ccc(N)nc3=O)C(=O)Cn3cc(C)c(=O)[nH]c3=O)C[C@H]2CNC(=N)N)C(=O)Cn2cnc3c(=O)[nH]c(N)nc32)C(=O)Cn2cc(C)c(=O)[nH]c2=O)c(=O)[nH]c1=O`, the Tm in test [1] stood at 62.7 °C; in test [2] it was 47.1 °C; in test [3] it was 53.7 °C; in test [5] it was 59.4 °C; in test [7] it was 48.8 °C; in test [8] it was 46.3 °C. Besides, the result in test [4] and in test [6] was Active.
In the case of `Cc1cn(CC(=O)N(CCNC(=O)CN(CCNC(=O)CN(CCNC(=O)CN(C(=O)Cn2cc(C)c(=O)[nH]c2=O)[C@H]2CCN(C(=O)CN(CCNC(=O)CN(CCN)C(=O)Cn3ccc(N)nc3=O)C(=O)Cn3cnc4c(N)ncnc43)C2)C(=O)Cn2cc(C)c(=O)[nH]c2=O)C(=O)Cn2cnc3c(=O)[nH]c(N)nc32)CC(=O)NCCN(CC(=O)NCCN(CC(=O)NCCN(CC(=O)NCCN(CC(=O)NCCN(CC(=O)NCCN(CC(=O)N[C@@H](CCCCN)C(N)=O)C(=O)Cn2cc(C)c(=O)[nH]c2=O)C(=O)Cn2ccc(N)nc2=O)C(=O)Cn2cnc3c(N)ncnc32)C(=O)Cn2ccc(N)nc2=O)C(=O)Cn2cnc3c(N)ncnc32)C(=O)Cn2ccc(N)nc2=O)c(=O)[nH]c1=O`, the Tm in test [1] stood at 65.5 °C; in test [2], 50.8 °C; in test [3] it was 55.8 °C; in test [5] it was 59.9 °C; in test [7], 50 °C; in test [8], 43.3 °C. Further, the outcome in test [4] and in test [6] was Active.
Consider `Cc1cn(CC(=O)N(CCNC(=O)CN(CCNC(=O)CN(CCNC(=O)CN(C(=O)Cn2cc(C)c(=O)[nH]c2=O)[C@H]2C[C@@H](CN)N(C(=O)CN(CCNC(=O)CN(CCN)C(=O)Cn3ccc(N)nc3=O)C(=O)Cn3cnc4c(N)ncnc43)C2)C(=O)Cn2cc(C)c(=O)[nH]c2=O)C(=O)Cn2cnc3c(=O)[nH]c(N)nc32)CC(=O)NCCN(CC(=O)NCCN(CC(=O)NCCN(CC(=O)NCCN(CC(=O)NCCN(CC(=O)NCCN(CC(=O)N[C@@H](CCCCN)C(N)=O)C(=O)Cn2cc(C)c(=O)[nH]c2=O)C(=O)Cn2ccc(N)nc2=O)C(=O)Cn2cnc3c(N)ncnc32)C(=O)Cn2ccc(N)nc2=O)C(=O)Cn2cnc3c(N)ncnc32)C(=O)Cn2ccc(N)nc2=O)c(=O)[nH]c1=O`, for which the Tm in test [1] stood at 66.3 °C; in test [2], 51.8 °C; in test [3], 57.1 °C; in test [5], 60.1 °C; in test [7] it was 53.8 °C; in test [8] it was 45.7 °C. For the same molecule, the outcome in test [4] and in test [6] was Active.
Turning to `Cc1cn(CC(=O)N(CCNC(=O)CN(CCNC(=O)CN(CCNC(=O)CN(C(=O)Cn2cc(C)c(=O)[nH]c2=O)[C@H]2C[C@@H](CNC(=N)N)N(C(=O)CN(CCNC(=O)CN(CCN)C(=O)Cn3ccc(N)nc3=O)C(=O)Cn3cnc4c(N)ncnc43)C2)C(=O)Cn2cc(C)c(=O)[nH]c2=O)C(=O)Cn2cnc3c(=O)[nH]c(N)nc32)CC(=O)NCCN(CC(=O)NCCN(CC(=O)NCCN(CC(=O)NCCN(CC(=O)NCCN(CC(=O)NCCN(CC(=O)N[C@@H](CCCCN)C(N)=O)C(=O)Cn2cc(C)c(=O)[nH]c2=O)C(=O)Cn2ccc(N)nc2=O)C(=O)Cn2cnc3c(N)ncnc32)C(=O)Cn2ccc(N)nc2=O)C(=O)Cn2cnc3c(N)ncnc32)C(=O)Cn2ccc(N)nc2=O)c(=O)[nH]c1=O`, the Tm in test [1] was 68.1 °C; in test [2], 53.6 °C; in test [3], 60.6 °C; in test [5], 60.7 °C; in test [7], 56.3 °C; in test [8], 46.8 °C. The outcome in test [4] and in test [6] was Active.
As to `Cc1cn(CC(=O)N(CCNC(=O)CN(CCNC(=O)CN(CCN)C(=O)Cn2ccc(N)nc2=O)C(=O)Cn2cnc3c(N)ncnc32)CC(=O)NCCN(CC(=O)NCCN(CC(=O)N2CC[C@H](N(CC(=O)NCCN(CC(=O)NCCN(CC(=O)NCCN(CC(=O)NCCN(CC(=O)NCCN(CC(=O)NCCN(CC(=O)N[C@@H](CCCCN)C(N)=O)C(=O)Cn3cc(C)c(=O)[nH]c3=O)C(=O)Cn3ccc(N)nc3=O)C(=O)Cn3cnc4c(N)ncnc43)C(=O)Cn3ccc(N)nc3=O)C(=O)Cn3cnc4c(N)ncnc43)C(=O)Cn3ccc(N)nc3=O)C(=O)Cn3cc(C)c(=O)[nH]c3=O)C2)C(=O)Cn2cnc3c(=O)[nH]c(N)nc32)C(=O)Cn2cc(C)c(=O)[nH]c2=O)c(=O)[nH]c1=O`, the Tm in test [1] was determined as 59.4 °C; in test [2] it was 45.4 °C; in test [3] it was 49.7 °C; in test [5] it was 52.3 °C; in test [7] it was 46.2 °C; in test [8], 42.2 °C. Also, the result in test [4] and in test [6] was Active.
